{"source": "paper PMC3899495", "about": "(Clinical Pharmacokinetics, 2013)", "key": {"[1]": {"conditions": "cited from earlier work"}, "[2]": {"experiment": "Tolerability after single dose", "format": "in vivo, human", "conditions": "single 0.4 U/kg s.c. dose(s)", "method_in_brief": "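Adults 18–85 y, BMI ≤40 kg/m2, in five renal-function groups. 0.4 U/kg s.c. into thigh: non-ESRD once; ESRD twice, post-hemodialysis and ~13 h pre-hemodialysis. In-house ≥48 h; follow-up 7–21 days after last dose. Also physical exam, biochemistry, hematology, urinalysis. AEs graded for severity and relationship; severe hypoglycemia = requiring assistance (ADA). Blood glucose sampled to 68 h (ESRD) or 120 h.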"}, "[3]": {"conditions": "varying degrees of impaired hepatic function; cited from earlier work"}, "[4]": {"format": "in vivo, human", "conditions": "single 0.4 U/kg s.c., geometric mean (CV %), n = 6; for AUC0–∞ / C max: serum, ELISA", "method_in_brief": "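Subjects grouped by screening Cockcroft–Gault creatinine clearance. Non-dialysis subjects received one 0.4 U/kg subcutaneous dose (100 U/mL) into a lifted thigh skin fold at 0800 hours. Serum was sampled pre-dose through 120 h. Concentrations were measured by validated sandwich ELISA (mouse anti-human-insulin monoclonal capture, biotinylated mouse monoclonal detection; serum LLOQ 20 pM). Parameters came from individual concentration–time curves; CL/F = dose/AUC0–∞.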"}, "[5]": {"conditions": "cited from earlier work", "remark": "listed apart in the source"}, "[6]": {"conditions": "mild renal impairment (CLCR 50–80 mL/min)"}, "[7]": {"conditions": "moderate renal impairment (CLCR 30–49 mL/min)"}, "[8]": {"conditions": "normal renal function (CLCR >80 mL/min)"}, "[9]": {"conditions": "severe renal impairment (CLCR <30 mL/min)"}}, "note": "Where two headings read alike, the source gives them in different places."}
{"substance": "Insulin degludec", "values": [{"measurement": "within-subject variability in glucose-lowering effect (AUC values) compared with insulin glargine", "setting": "[1]", "result": "four-times lower"}, {"measurement": "severe adverse events", "setting": "[2]; 32 subjects exposed", "result": "None"}, {"measurement": "severe hypoglycemic episodes", "setting": "[2]; all subjects", "result": "No severe hypoglycemic episodes"}, {"measurement": "effect of impaired hepatic function on ultra-long pharmacokinetic properties", "setting": "[3]", "result": "preserved"}, {"measurement": "CL/F (apparent clearance, dose/AUC0–∞)", "setting": "[4]; [6]", "result": "19.1 (31) mL/h/kg"}, {"measurement": "AUC0–∞", "setting": "[4]; [6]", "result": "126,096 (49) pmol·h/L"}, {"measurement": "C max", "setting": "[4]; [6]", "result": "3,502 (30) pmol/L"}, {"measurement": "CL/F (apparent clearance, dose/AUC0–∞)", "setting": "[4]; [7]", "result": "20.5 (39) mL/h/kg"}, {"measurement": "AUC0–∞", "setting": "[4]; [7]", "result": "117,646 (32) pmol·h/L"}, {"measurement": "C max", "setting": "[4]; [7]", "result": "3,237 (39) pmol/L"}, {"measurement": "CL/F (apparent clearance, dose/AUC0–∞)", "setting": "[4]; [8]", "result": "22.0 (32) mL/h/kg"}, {"measurement": "AUC0–∞", "setting": "[4]; [8]", "result": "109,472 (26) pmol·h/L"}, {"measurement": "C max", "setting": "[4]; [8]", "result": "3,085 (28) pmol/L"}, {"measurement": "CL/F (apparent clearance, dose/AUC0–∞)", "setting": "[4]; [9]", "result": "18.9 (24) mL/h/kg"}, {"measurement": "AUC0–∞", "setting": "[4]; [9]", "result": "127,268 (28) pmol·h/L"}, {"measurement": "C max", "setting": "[4]; [9]", "result": "3,918 (28) pmol/L"}]}
{"substance": "insulin aspart", "values": [{"measurement": "effect of impaired renal function on pharmacokinetics", "setting": "[5]", "result": "reportedly unaffected"}]}
{"substance": "insulin detemir", "values": [{"measurement": "effect of impaired renal function on pharmacokinetics", "setting": "[5]", "result": "reportedly unaffected"}]}
{"substance": "insulin lispro", "values": [{"measurement": "effect of impaired renal function on pharmacokinetics", "setting": "[5]; patients with diabetes", "result": "affect the pharmacokinetics"}]}
{"substance": "regular human insulin", "values": [{"measurement": "effect of impaired renal function on pharmacokinetics", "setting": "[5]; patients with diabetes", "result": "affect the pharmacokinetics"}]}
